M4 ag: CHRM4 agonism in calcium assay; CHO-K1 hM4/Gqi5, Fluo-8 calcium fluorescence; vehicle 0%, full acetylcholine response 100%; 0.14% of 360,000 active; activation, % at 3 µM; P08173; AID 624127;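 active means activation above the run mean over all test wells plus 3 SD, cut at about 32% in these data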;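 further: peak over basal fluorescence ratio per well then scaled between controls; 0% = DMSO wells and 100% = acetylcholine at EC100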
M4 antag: blocks acetylcholine activation of human M4 receptor | inhibition, % at 3 µM | CHO-hM4 cells, ACh EC80, Fluo-8 calcium fluorescence | 0.73% of 360,000 active | P08173;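 active means inhibition above its plate's cutoff, the mean inhibition of sample wells plus 3 SD, cut at about 27% in these data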;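 further: 0% = acetylcholine EC80 with DMSO and 100% = DMSO without agonist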
M5 antag: blocks acetylcholine activation of human M5 receptor. P08912. CHO-hM5 cells, Fluo-8 calcium fluorescence, ACh EC80. inhibition, % at 3 µM. 0.59% of 360,000 active. AID 624040;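 active means inhibition above a per-plate cutoff, the mean of that plate's test compounds plus 3 SD, cut at about 27% in these data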;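 further: 0% = acetylcholine EC80 with DMSO and 100% = DMSO without agonist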
Target sequence (P08912 whole entry, looked up): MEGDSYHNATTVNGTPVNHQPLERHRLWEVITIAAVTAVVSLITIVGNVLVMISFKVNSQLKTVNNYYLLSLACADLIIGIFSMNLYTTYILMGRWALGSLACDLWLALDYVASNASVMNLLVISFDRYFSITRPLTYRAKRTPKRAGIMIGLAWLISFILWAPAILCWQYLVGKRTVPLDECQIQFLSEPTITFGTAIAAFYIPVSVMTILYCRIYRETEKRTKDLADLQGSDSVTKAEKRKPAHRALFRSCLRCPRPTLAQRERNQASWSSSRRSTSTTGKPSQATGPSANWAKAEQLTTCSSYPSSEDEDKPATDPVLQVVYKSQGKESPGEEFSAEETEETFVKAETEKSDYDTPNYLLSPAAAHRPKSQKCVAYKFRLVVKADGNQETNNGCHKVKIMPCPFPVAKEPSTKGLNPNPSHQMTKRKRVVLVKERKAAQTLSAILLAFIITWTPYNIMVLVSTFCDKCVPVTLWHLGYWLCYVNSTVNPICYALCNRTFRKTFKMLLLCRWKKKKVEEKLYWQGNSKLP
M5 ag: agonists of human muscarinic M5 receptor (CHRM5); P08912; CHO-K1 hM5 cells, Fluo-8 calcium fluorescence; 0% DMSO wells, 100% maximal acetylcholine response; activation, % at 3 µM; 0.19% of 360,000 active;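 active means activation above the run's mean over test compounds plus 3 SD, cut at about 23% in these data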;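 further: signal is peak over basal fluorescence ratio across the kinetic read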
M5 PAM: CHRM5 positive allosteric modulation. CHO-K1 hM5, Fluo-8 calcium, ACh EC20 PAM; 0% = ACh EC20, 100% = ACh EC100. activation, % at 3 µM. 0.3% of 360,000 active;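 active means activation above the run cutoff, the mean activation of all test compounds plus 3 SD, cut at about 18% in these data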
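System – CHO-K1 hM5 cells · Compound – 3 µM, single dose · Incubation – compound preincubation 140 s before EC20 acetylcholine addition · Technique – Fluo-8 calcium fluorescence · Measure – Max/basal fluorescence ratio as % of EC20–EC100 ACh window · Benchmarks – low control EC20 acetylcholine (0%), high control EC100 acetylcholine (100%) · Replication – singlicate, one well per test compound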
M4 PAM: CHRM4 positive allosteric modulation; P08173; CHO-K1 hM4/Gqi5, Fluo-8 calcium fluorescence, ACh EC20; 0% = ACh EC20, 100% = maximal ACh; activation, % at 3 µM; 0.4% of 360,000 active; AID 624126;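 active means activation above its plate's cutoff, the mean activation of sample wells plus 3 SD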
Active calls of the source: *. An excerpt weighted towards active compounds, which were near 1.8% of everything screened.

SMILES | M4 ag | M4 antag | M5 antag | M5 ag | M5 PAM | M4 PAM
CSC1=NSC2=NC(=O)/C(=C\c3coc4ccccc4c3=O)C(=N)N12 | 25 | 27* | 26 | 27* | -13 | -17
CN(C)Cc1cc(C(F)(F)F)ccc1C(O)(c1ccccc1)c1ccccc1 | 3 | 57* | 75* | -10 | -38 | -11
O=C(CC1C(=O)NCCN1Cc1cccc(F)c1)NCCCN1CCCC1=O (centres undefined) | 1 | -3 | -17 | -1 | 13 | 4
COc1cccc(C2=NCCc3cc4c(cc32)OCO4)c1OC | 3 | 10 | 4 | 1 | -4 | -4
COC(=O)c1c(-c2ccc(OC)c(OC)c2)csc1N | 4 | -18 | -4 | -3 | 44* | 7
C#CCOCCOCCOCCNc1nc(N2CCN(C(=O)CCCCCCCCCCNC(=O)[C@H]([C@@H](C)CC)n3cc(CCCCCN)nn3)CC2)nc(N2CCN(C(=O)CCCCCCCCCCNC(=O)[C@H]([C@@H](C)CC)n3cc(CCCCN=C(N)N)nn3)CC2)n1 | -1 | 14 | 12 | -2 | -10 | -10
COc1cccc(CNC(=O)CCC2CCCN(c3cc(C)nc(N4CCCC4)n3)C2)c1 (centres undefined) | 0 | 28* | 7 | -9 | 3 | -23
COc1cccc(N2CCN(CC(=O)Nc3ccc(-n4cnnn4)cc3)CC2)c1 | 1 | 0 | 2 | 2 | 1 | 6
CCn1c(=O)n(CC(=O)NCC2CCCO2)c(=O)c2c3c(sc21)COC(C)(C)C3 (centres undefined) | 2 | 3 | 2 | -3 | 0 | -2
N#CC(C#N)=Cc1c(N2CCN(c3ccccc3)CC2)nc2ccccn2c1=O | 1 | 12 | 7 | -5 | -3 | -6
Cc1cnc(NC(=O)c2cncc(Br)c2)s1 | 1 | -5 | -2 | -9 | 2 | 20*
CCOC(=O)C1(CCOc2ccccc2)CCN(Cc2ccc(O)cc2)CC1 | 9 | -5 | 28* | -20 | -34 | -14
COC(=O)[C@]12CCCCC=C1N(CCc1ccc(OC)c(OC)c1)C(=O)[C@H](CC(=O)NCc1cccc(C(F)(F)F)c1)C2 | 27 | -6 | 6 | 4 | -14 | -2
CCCCCCCCCCn1ccc(=N)cc1 | 1 | 38* | 14 | -18 | -18 | -14
CC(C)n1c(=O)c2ccccc2n1Cc1cn(-c2ccccc2)nn1 | 1 | -12 | -2 | -2 | -1 | -1
CC1CC(C)CN(S(=O)(=O)c2ccc(NC(=O)[C@@H]3CCCN3C(=O)c3cccs3)cc2)C1 (some centres undefined) | -1 | 28* | 3 | -8 | -22 | -6
CCCC(c1nnnn1Cc1ccco1)N1CCN(C(=O)c2ccco2)CC1 (centres undefined) | 1 | -12 | -14 | -8 | 1 | 20*
COc1ccc(C(=O)N2CCCCC2c2cc(C(=O)NCc3cccnc3)no2)cc1 (centres undefined) | 2 | -1 | 14 | 2 | -2 | 3
COC(=O)[C@@H]1ON2OCC(C)=C3CCCC[C@@]32[C@H]1C(=O)OC | 1 | 3 | -11 | 3 | 9 | 20
Cn1c(=O)c2[nH]c(C3CC=CCC3)nc2n(C)c1=O (centres undefined) | 1 | -5 | 7 | 3 | 5 | -1
COc1c(F)c(F)c(C(=O)Nc2ccccc2N2CCN(C(=O)C(C)C)CC2)c(F)c1F | 3 | -7 | 27 | 2 | 31* | 2
COc1ccc(/C=C/c2ccccc2)cc1[C@H]1[C@H]2C=CC[C@@H](C)[C@@H]2C(=O)N1Cc1ccccc1 | 1 | 5 | 1 | 1 | 6 | -7
CCn1ncc(CN2CCCC(C(=O)c3cccc(OC(C)C)c3)C2)c1C (centres undefined) | 1 | 38* | 29* | -10 | -14 | -18
CCCn1c(SCC(=O)Nc2cccc(S(=O)(=O)NC3=NCCCCC3)c2)nc2ccccc2c1=O | 0 | -5 | -5 | -1 | 24* | 4
Cn1c(=O)c2c(ncn2CC(=O)OCCCC(=O)c2ccc(Br)cc2)n(C)c1=O | 9 | -5 | 15 | 10 | -8 | 3
SMILES | M4 ag | M4 antag | M5 antag | M5 ag | M5 PAM | M4 PAM
Cc1ccc(-c2cc(C(=O)Nc3cnn(C45CC6CC(CC(C6)C4)C5)c3)no2)cc1 | 4 | 3 | -3 | 2 | 4 | 11
CCN(CC)CCNC(=O)c1ccc(NC(=O)c2cccc(S(=O)(=O)N(C)C3CCCCC3)c2)cc1 | 1 | 98* | 98* | -10 | -40 | -16
CC1=NOC(=O)/C1=C\c1ccc(-c2ccc(Cl)c(C(=O)O)c2)o1 | 1 | -2 | 9 | -1 | 5 | -4
Cc1cc2c(NCCc3ccccc3)ncnc2s1 | 15 | 12 | 7 | 0 | -23 | -11
CCc1nc2ccc(C(=O)NCCCN3CCCC3=O)cn2c1N(CC)Cc1cccc(Br)c1 | -1 | 4 | 18 | -9 | -1 | -6
CC1CCCN(CCCCOc2cccc(Br)c2)C1 (centres undefined) | 4 | 35* | 5 | -8 | -18 | -18
COc1cc2c(C#N)c(N3CCc4ccccc4C3)nc(N)c2c(N)n1 | 1 | -4 | 1 | 16 | 37* | 10
Cc1cc(C)c2c(N)c(C(=O)NC3CCCC3)sc2n1 | 36* | 61* | -3 | -3 | -9 | 52*
N#CCN(C(=O)COC(=O)CCCNC(=O)c1ccc(Cl)cc1)c1ccccc1 | 7 | -8 | 8 | 2 | -12 | 0
O=C(COC(=O)/C=C/c1ccccc1Cl)NC1CCCC1 | 2 | 4 | 8 | 4 | 10 | -1
CCOC(=O)c1cnc2ccccc2c1NCCO | 0 | 0 | 0 | -12 | -10 | 5
CCCn1c(N)c(C(=O)CSc2nnc3ccccn23)c(=O)n(C)c1=O | 2 | 0 | 3 | 0 | -4 | 27*
C(=C\c1ccccc1)/CN1CCN(C(c2ccccc2)c2nnnn2C2CCCCC2)CC1 (centres undefined) | 0 | 8 | 23 | -8 | -22 | -11
CCOC(=O)c1ccc(NC(=S)NCc2ccc(F)cc2)cc1 | 20 | 10 | 19 | 10 | -26 | -18
O=C(/C=C/c1ccccc1)Nc1ccc(C(=O)N2CCCCC2)cc1 | 3 | 0 | -7 | 0 | -3 | -4
COc1ccc(C)cc1N(CC(=O)Nc1cccnc1)S(=O)(=O)c1ccccc1 | 14 | 4 | 29* | 2 | -18 | -7
O=C(CC(c1ccccc1)c1cc(Cl)ccc1O)N1CCCC1 (centres undefined) | -1 | 3 | 8 | -15 | -4 | -16

Assay outcomes: PubChem BioAssay, The Scripps Research Institute Molecular Screening Center
